Measurements taken from ChEMBL document CHEMBL1137078, “Carbamoylphosphonates, a new class of in vivo active matrix metalloproteinase inhibitors. 1. Alkyl- and cycloalkylcarbamoylphosphonic acids” (J Med Chem, 2004).
Calls of active or inactive are those of the source. The rule behind the calls is not given here.

Experiments:
[1] = molecular target: Neutrophil collagenase (Homo sapiens, UniProt P22894); assay: In vitro inhibitory activity against recombinant matrix metalloprotease-8 was determined
Outline: (§1)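 Commercial recombinant MMP-1, -2, -3, -8 or -9 at four levels (1-50 ng) incubated 3 h with their respective substrates. Compounds at four to six concentrations (0.1-100 µM). Colorimetric change read on an ELISA reader. IC50 calculated from the kinetic data.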

[2] = molecular target: Matrix metalloproteinase-9 (Homo sapiens, UniProt P14780); assay: In vitro inhibitory activity against recombinant matrix metalloprotease-9 was determined; outline: as §1
[3] = molecular target: 72 kDa type IV collagenase (Homo sapiens, UniProt P08253); assay: In vitro inhibitory activity against recombinant matrix metalloprotease-2 was determined; outline: as §1
[4] = molecular target: T1, Interstitial collagenase (Homo sapiens, UniProt P03956); assay: In vitro inhibitory activity against recombinant matrix metalloprotease-1 was determined; outline: as §1
T1 sequence (P03956 whole entry): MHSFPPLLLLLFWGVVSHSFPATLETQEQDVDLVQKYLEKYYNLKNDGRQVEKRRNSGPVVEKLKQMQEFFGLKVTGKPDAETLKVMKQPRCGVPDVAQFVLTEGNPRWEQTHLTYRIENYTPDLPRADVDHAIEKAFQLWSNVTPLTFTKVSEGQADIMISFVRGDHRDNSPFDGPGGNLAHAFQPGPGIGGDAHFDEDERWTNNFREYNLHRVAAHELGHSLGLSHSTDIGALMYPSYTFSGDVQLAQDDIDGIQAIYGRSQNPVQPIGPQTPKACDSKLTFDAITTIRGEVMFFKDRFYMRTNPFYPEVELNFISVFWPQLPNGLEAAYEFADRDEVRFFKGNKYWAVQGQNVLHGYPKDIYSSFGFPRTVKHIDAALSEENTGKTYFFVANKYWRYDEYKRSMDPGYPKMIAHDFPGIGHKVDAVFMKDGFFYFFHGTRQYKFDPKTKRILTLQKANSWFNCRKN

[5] = test system: NIH3T3; assay: In vitro inhibition of invasion of NIH 3T3 cells across the reconstituted basement membrane by the compound at 50 uM concentration in Boyden chamber chemoinvasion assay; Inactive; assay type: functional, cell-based; details: Mus musculus
[6] = molecular target: Stromelysin-1 (Homo sapiens, UniProt P08254); assay: In vitro inhibitory activity against recombinant matrix metalloprotease-3 was determined; outline: as §1
[7] = organism: Homo sapiens; assay: In vitro inhibition of endothelial capillary tube formation by the compound at 50 uM concentration; assay type: functional
Outline: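 Endothelial cells plated on a thin Matrigel layer with angiogenic factor (bFGF/VEGF), incubated 4-6 h to form tubelike structures. Compounds added at 5 concentrations (100, 50, 25, 10, 5 µM). Tube formation quantified by image analysis. Value is % inhibition at 50 µM.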

[8] = test system: B16-F10; assay: Inhibition of lung metastasis formation after 3 weeks treatment with 50 mg/kg of compound in mice injected with 50000 B16F10 tumor cells into the tail vein; assay type: functional; details: Mus musculus, 504 h
Outline: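 Experimental metastasis in mice: 50 000 B16F10 melanoma cells injected into the tail vein. Compound given ip daily at 50 mg/kg for 3 weeks. Mice sacrificed at day 21, lungs fixed, and surface tumor foci counted. Value is % inhibition of lung metastasis formation.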

Neutrophil collagenase, sequence (P22894 whole entry): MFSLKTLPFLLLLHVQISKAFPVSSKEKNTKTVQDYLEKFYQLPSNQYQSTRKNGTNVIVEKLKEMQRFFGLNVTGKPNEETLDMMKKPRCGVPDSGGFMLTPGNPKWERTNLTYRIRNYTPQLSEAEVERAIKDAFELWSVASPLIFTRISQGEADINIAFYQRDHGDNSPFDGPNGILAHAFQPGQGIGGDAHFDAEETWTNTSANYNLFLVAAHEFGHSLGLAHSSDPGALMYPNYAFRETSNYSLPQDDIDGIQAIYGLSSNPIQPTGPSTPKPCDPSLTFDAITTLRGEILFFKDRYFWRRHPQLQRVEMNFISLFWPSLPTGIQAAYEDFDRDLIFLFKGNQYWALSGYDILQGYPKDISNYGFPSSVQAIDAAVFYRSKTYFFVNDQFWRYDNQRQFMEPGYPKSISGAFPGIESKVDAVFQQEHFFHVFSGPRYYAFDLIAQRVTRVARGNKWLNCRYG
72 kDa type IV collagenase, sequence (P08253 whole entry): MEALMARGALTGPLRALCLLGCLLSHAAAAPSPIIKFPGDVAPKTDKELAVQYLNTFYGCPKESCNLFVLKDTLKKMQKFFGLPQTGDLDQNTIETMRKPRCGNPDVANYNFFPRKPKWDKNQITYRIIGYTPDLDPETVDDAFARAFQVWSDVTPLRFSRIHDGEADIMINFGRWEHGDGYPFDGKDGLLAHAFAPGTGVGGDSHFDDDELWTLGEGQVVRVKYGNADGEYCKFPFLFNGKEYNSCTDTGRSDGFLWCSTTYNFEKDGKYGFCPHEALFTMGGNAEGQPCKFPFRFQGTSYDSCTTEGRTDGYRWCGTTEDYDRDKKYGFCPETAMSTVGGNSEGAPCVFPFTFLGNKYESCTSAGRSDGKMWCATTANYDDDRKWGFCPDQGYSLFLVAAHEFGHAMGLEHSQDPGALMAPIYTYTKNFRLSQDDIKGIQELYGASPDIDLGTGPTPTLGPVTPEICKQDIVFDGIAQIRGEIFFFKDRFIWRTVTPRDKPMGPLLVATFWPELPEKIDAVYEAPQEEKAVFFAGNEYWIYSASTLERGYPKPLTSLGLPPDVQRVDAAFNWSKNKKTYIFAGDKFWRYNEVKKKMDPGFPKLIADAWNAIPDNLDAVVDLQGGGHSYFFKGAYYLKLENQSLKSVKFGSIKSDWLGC
Stromelysin-1, sequence (P08254 whole entry): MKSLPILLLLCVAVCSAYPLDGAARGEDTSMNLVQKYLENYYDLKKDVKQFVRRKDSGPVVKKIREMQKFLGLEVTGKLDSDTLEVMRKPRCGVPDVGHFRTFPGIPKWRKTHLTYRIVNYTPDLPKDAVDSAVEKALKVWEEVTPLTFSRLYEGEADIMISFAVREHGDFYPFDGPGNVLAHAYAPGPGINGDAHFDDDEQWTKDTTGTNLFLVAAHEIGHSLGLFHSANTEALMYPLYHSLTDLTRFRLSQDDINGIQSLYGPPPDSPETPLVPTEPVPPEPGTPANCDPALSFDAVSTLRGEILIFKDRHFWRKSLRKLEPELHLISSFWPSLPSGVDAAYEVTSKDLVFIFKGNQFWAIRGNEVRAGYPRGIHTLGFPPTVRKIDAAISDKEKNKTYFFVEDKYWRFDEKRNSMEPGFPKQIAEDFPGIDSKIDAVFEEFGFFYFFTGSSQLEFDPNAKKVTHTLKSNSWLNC
Matrix metalloproteinase-9, sequence (P14780 whole entry): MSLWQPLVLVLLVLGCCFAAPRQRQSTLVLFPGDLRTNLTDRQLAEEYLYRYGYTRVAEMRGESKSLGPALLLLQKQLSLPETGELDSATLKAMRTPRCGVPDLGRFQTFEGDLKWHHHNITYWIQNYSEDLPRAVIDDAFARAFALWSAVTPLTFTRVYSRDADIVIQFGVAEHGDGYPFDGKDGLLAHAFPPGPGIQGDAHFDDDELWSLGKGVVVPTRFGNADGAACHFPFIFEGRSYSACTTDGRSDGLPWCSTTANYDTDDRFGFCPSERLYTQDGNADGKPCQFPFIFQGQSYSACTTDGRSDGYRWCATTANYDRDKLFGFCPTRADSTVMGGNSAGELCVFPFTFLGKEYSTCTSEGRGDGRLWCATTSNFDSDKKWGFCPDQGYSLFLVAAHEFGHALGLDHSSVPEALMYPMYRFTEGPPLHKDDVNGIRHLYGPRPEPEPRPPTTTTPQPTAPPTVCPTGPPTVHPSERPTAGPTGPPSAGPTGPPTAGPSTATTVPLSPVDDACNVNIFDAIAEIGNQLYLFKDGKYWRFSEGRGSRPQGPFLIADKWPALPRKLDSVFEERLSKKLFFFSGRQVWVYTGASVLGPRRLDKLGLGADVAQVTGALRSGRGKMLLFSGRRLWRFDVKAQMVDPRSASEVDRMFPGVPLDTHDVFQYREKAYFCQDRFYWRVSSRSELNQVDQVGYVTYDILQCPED

Structure (SMILES)	IC50 [1] [µM]	IC50 [2] [µM]	IC50 [3] [µM]	IC50 [4] [µM]	inhibition [5]	IC50 [6] [µM]	inhibition [7] [%]	inhibition in vivo at 50 mg/kg [8] [%]
CC(C)CCNC(=O)P(=O)(O)O.NC1CCCCC1	50	> 100	30	> 100	inactive	> 100		
CCC(CC)NC(=O)P(=O)(O)O	10	> 100	3	80		> 100		
O=C(N1CCCCC1)P(=O)(O)O	> 100	0.5	1	70	inactive	90		
CCC(C)NC(=O)P(=O)(O)O (configuration not stated)	> 100	> 100	3	40		80	20	
O=C(N1CCOCC1)P(=O)(O)O	30	> 100	> 100	50	inactive	1		
O=C(NC1CCC1)P(=O)(O)O [(CYCLOBUTYLAMINO)CARBONYLPHOSPHONIC ACID]	0.04	> 100	0.15	> 100		> 100		60
O=C(NC1CCCCCC1)P(=O)(O)O [(CYCLOHEPTYLAMINO)CARBONYLPHOSPHONIC ACID]	> 100	> 100	4	> 100		> 100	45	69
O=C(NC1CCCCC1)P(=O)(O)O [(CYCLOHEXYLAMINO)CARBONYLPHOSPHONIC ACID]	> 100	> 100		0.1		3	50	37
O=C(NC1CCCCCCC1)P(=O)(O)O [(CYCLOOCTYLAMINO)CARBONYLPHOSPHONIC ACID]	4	> 100	1	> 100		> 100	25	
O=C(NC1CCCC1)P(=O)(O)O [(CYCLOPENTYLAMINO)CARBONYLPHOSPHONIC ACID]	> 100	> 100		0.5		> 100	70	72
O=C(NC1CC1)P(=O)(O)O [(CYCLOPROPYLAMINO)CARBONYLPHOSPHONIC ACID]	0.2	> 100	0.5	> 100		> 100		
CCCCN(CCCC)C(=O)P(=O)(O)O [(DIBUTYLAMINO)CARBONYLPHOSPHONIC ACID]	90	> 100	50	70	inactive	30		
CCN(CC)C(=O)P(=O)(O)O [(DIETHYLAMINO)CARBONYLPHOSPHONIC ACID]	70	> 100	1	30	inactive	30		
CCNC(=O)P(=O)(O)O [(ETHYLAMINO)CARBONYLPHOSPHONIC ACID]	30	3	5	50		100		
CC(C)NC(=O)P(=O)(O)O [(ISOPROPYLAMINO)CARBONYLPHOSPHONIC ACID]	50	2	1	50		> 100	55	40
CNC(=O)P(=O)(O)O [(METHYLAMINO)CARBONYLPHOSPHONIC ACID]	20	> 100	0.02	> 100		90		55
CCCNC(=O)P(=O)(O)O [(PROPYLAMINO)CARBONYLPHOSPHONIC ACID]	> 100	20	0.3	20		50		
CC(C)CNC(=O)P(=O)(O)O.NC1CCCCC1 [CYCLOHEXANAMINIUM HYDROGEN (ISOBUTYLAMINO)CARBONYLPHOSPHONATE]	1	> 100	> 100	40	inactive	> 100		
O=C(NCC1CCCCC1)P(=O)(O)O [CYCLOHEXYLMETHYLCARBAMOYLPHOSPHONIC ACID]	80			30		1	53	69
CCOP(=O)(O)C(=O)NC1CCCCC1 [LITHIUM ETHYL (CYCLOHEXYLAMINO)CARBONYLPHOSPHONATE]	> 100	> 100	30	1.5		> 100		
O=C(NCCc1ccccc1)P(=O)(O)O [PHENETHYLCARBAMOYLPHOSPHONIC ACID]	> 100	> 100	20	80		90		
CCCCNC(=O)P(=O)(O)O [SODIUM HYDROGEN (BUTYLAMINO)CARBONYLPHOSPHONATE]	> 100	> 100	2	25		> 100	20	
